In ChEMBL document CHEMBL1131195, “Antileishmanial chalcones: statistical design, synthesis, and three-dimensional quantitative structure-activity relationship analysis” (J Med Chem, 1998) one finds IC50 data, which are given here for seven molecules.

A short description of assay [1]: Inhibitory activity against phytohemagglutininin A-induced proliferation of human lymphocytes; Not tested due to low solubility. In kind it is functional.
The subject of assay [2] is Leishmania donovani. As to the kind of experiment: Tested in vitro for anti-leishmanial activity against Leishmania. donovani; Not tested due to low solubility. In kind it is functional, organism-based.
Assay [3] deals with Leishmania donovani. Nature of the assay: Tested in vitro for anti-leishmanial activity against Leishmania donovani. In kind it is functional, organism-based. The gist of the method:
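In vitro assay using Leishmania donovani promastigotes incubated with increasing chalcone concentrations, with inhibition of parasite proliferation as the read-out.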

As usually defined, the IC50 is the concentration that inhibits the measured activity by half. High values mean weaker potency, low ones greater potency. Consider `O=C(/C=C/c1ccc(Oc2ccccc2)cc1)c1ccc(C2CCCCC2)cc1`, for which the IC50 entry (in assay [1]; with Leishmania donovani [2]) was “Not Active” throughout.
On to `CN(C)c1ccc(/C=C/C(=O)c2ccc(N(C)C)cc2)cc1`, for which the IC50 result in assay [1] was “Not Active”; in the assay on Leishmania donovani [3] it was 30 µM.
Turning to `CN(C)c1ccc(/C=C/C(=O)c2ccc([N+](=O)[O-])cc2)cc1`, the IC50 entry (in assay [1]; in the assay on Leishmania donovani [2]) was “Not Active” throughout.
As for `CCCCCCOc1ccc(C(=O)/C=C/c2ccc(OC)cc2OC)cc1`, the figures for the IC50 result (in assay [1]; in the assay on Leishmania donovani [3]) were “Not Active” and 136 µM, respectively.
Consider `CN(C)c1ccc(C(=O)/C=C/c2ccc([N+](=O)[O-])cc2)cc1`, for which the IC50 entry (in assay [1]; in the assay with Leishmania donovani [2]) was “Not Active” each time.
Regarding `COc1cc(/C=C/C(=O)c2ccc(N(C)C)cc2)cc(OC)c1`, the concentration for half-maximal inhibition (IC50) result (in assay [1]; with Leishmania donovani [2]) was “Not Active” in each case.
`C=CCOc1ccc(C(=O)/C=C/c2cc(OC)c(CCCC)c(OC)c2)cc1`: the IC50 result in assay [1] was “Not Active”; in the assay with Leishmania donovani [3] it was 90 µM.
